A1 apoptosis 2 = blocks A1, raising caspase activity; MEF A1-2A-BIM cells, caspase-Glo luminescence, 3 h; percent of clofoctol response, DMSO zero; caspase activation, % (concentration not given with the values); 24,000 tested, under 10 active; AID 2465; in the data active = caspase activation above about 5.9%
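Material: mouse embryonic fibroblasts co-expressing A1 and BIM (A1-2A-BIM), primed for A1 dependence / Quantity: 2500 cells/well / Buffer or medium: RPMI-1640 growth medium with 10% FBS / Doses: 50 nL compound per well, pinned / Schedule: 3 h compound exposure at 37 °C / Signal: Caspase-Glo luminescence (DEVD substrate) / Measure: Caspase-3/7 activation, seen as rise in luminescence signal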
* = called active by the depositor. The full list was thinned out, with hits kept by preference.

SMILES	A1 apoptosis 2
CC(C)NC(=O)N(C)C[C@H]1OCCCC[C@H](C)Oc2ccc(NC(=O)Cc3ccccc3)cc2C(=O)N([C@H](C)CO)C[C@@H]1C	-1
Cc1noc(C)c1NC(=O)Nc1ccc2c(c1)C(=O)N([C@@H](C)CO)C[C@H](C)[C@@H](CN(C)C(=O)NC1CCCCC1)OCCCC[C@H](C)O2	0
CC(C)NC(=O)N(C)C[C@@H]1Oc2ncc(-c3cccc(F)c3)cc2C(=O)N([C@H](C)CO)C[C@@H]1C	2
C[C@H]1CN([C@@H](C)CO)C(=O)c2cc(NS(=O)(=O)c3ccc(F)cc3)ccc2O[C@H]1CN(C)Cc1ccncc1	1
C[C@H]1CN([C@@H](C)CO)C(=O)c2cc(NS(=O)(=O)c3cn(C)cn3)ccc2O[C@H]1CN(C)Cc1ccc(C(F)(F)F)cc1	-1
C[C@@H]1CN([C@H](C)CO)C(=O)c2cccc(NS(=O)(=O)c3ccc(Cl)cc3)c2O[C@@H]1CN(C)S(=O)(=O)c1cn(C)cn1	-1
C[C@@H]1CN([C@@H](C)CO)C(=O)c2cc(NC(=O)CCCN(C)C)ccc2O[C@@H](C)CCCCO[C@H]1CN(C)C(=O)CCC(F)(F)F	0
C[C@H](CO)N1C[C@H](C)[C@H](CN(C)Cc2ccc(Cl)c(Cl)c2)OCc2cnnn2CCCC1=O	-1
COc1ccc(CN(C)C[C@H]2Oc3ccc(NC(=O)Nc4ccc5c(c4)OCO5)cc3CC(=O)N([C@H](C)CO)C[C@H]2C)cc1	-1
C[C@@H]1CN([C@H](C)CO)C(=O)c2cccc(NC(=O)Nc3cccc4ccccc34)c2O[C@H]1CN(C)S(=O)(=O)c1cn(C)cn1	0
COc1ccc(S(=O)(=O)Nc2ccc3c(c2)CC(=O)N([C@@H](C)CO)C[C@H](C)[C@@H](CN(C)C(=O)Nc2ccc(C(F)(F)F)cc2)O3)cc1	-1
Cc1noc(C)c1S(=O)(=O)Nc1ccc2c(c1)CC(=O)N([C@@H](C)CO)C[C@H](C)[C@H](CN(C)C(=O)Nc1ccc(C(F)(F)F)cc1)O2	0
CC(C)NC(=O)N(C)C[C@@H]1OCCCC[C@H](C)Oc2ccc(NC(=O)CCCN(C)C)cc2C(=O)N([C@@H](C)CO)C[C@H]1C	0
C[C@@H]1CN([C@H](C)CO)C(=O)c2cccc(NC(=O)Nc3ccc(C(F)(F)F)cc3)c2O[C@@H]1CN(C)S(=O)(=O)c1cn(C)cn1	0
C[C@@H]1CN([C@@H](C)CO)C(=O)c2cc(NC(=O)c3ccncc3)ccc2O[C@H]1CN(C)C(=O)Nc1ccccc1	-1
C[C@@H]1CN([C@H](C)CO)C(=O)c2cc(NS(C)(=O)=O)ccc2O[C@@H](C)CCCCO[C@H]1CN(C)C(=O)Nc1ccccc1	-1
CNC[C@H]1Oc2ccc(NC(=O)C3CC3)cc2CC(=O)N([C@H](C)CO)C[C@@H]1C	-1
CC(/C=C/C(=O)NO)=C\c1ccccc1OCc1cn(C[C@@H]2CCCN2S(=O)(=O)c2ccc(C)cc2)nn1	1
C[C@H]1CN([C@@H](C)CO)C(=O)Cc2cc(NC(=O)Cc3cn(C)c4ccccc34)ccc2O[C@H]1CN(C)Cc1ccc(C(=O)O)cc1	1
C[C@@H]1CN([C@@H](C)CO)C(=O)Cc2cc(NC(=O)Nc3ccc(F)cc3)ccc2O[C@H]1CN(C)CC1CC1	0
C[C@H]1CCCCO[C@H](CN(C)S(=O)(=O)c2cccs2)[C@@H](C)CN([C@@H](C)CO)C(=O)c2cc(N(C)C)ccc2O1	-1
COc1cccc(-c2cnc3c(c2)C(=O)N([C@H](C)CO)C[C@H](C)[C@H](CN(C)C(=O)NC2CCCC2)O3)c1	0
CC(C)=CCC[C@H](C)C/C=N/NC(=O)c1ccccn1	2
C[C@@H]1CN([C@H](C)CO)C(=O)c2cc(NC(=O)CCCN(C)C)ccc2O[C@H]1CN(C)C(=O)NC1CCCCC1	-1
C[C@@H]1CCCCO[C@@H](CN(C)C(=O)C2CCCCC2)[C@H](C)CN([C@H](C)CO)C(=O)c2cc(N(C)C)ccc2O1	0
SMILES	A1 apoptosis 2
C[C@@H]1CN([C@@H](C)CO)C(=O)Cc2cc(NS(=O)(=O)c3ccc(F)cc3)ccc2O[C@H]1CN(C)C(=O)Nc1ccc(C(F)(F)F)cc1	-1
C[C@@H]1CN([C@@H](C)CO)C(=O)c2cc(NC(=O)Nc3ccc(C(F)(F)F)cc3)ccc2O[C@@H](C)CCCCO[C@@H]1CN(C)CC1CCCCC1	-1
C[C@H](CO)N1C[C@H](C)[C@H](CN(C)Cc2ccc(-c3ccccc3)cc2)Oc2ccc(NC(=O)c3ccncc3)cc2CC1=O	1
O=C(O)CCCCCCC(=O)N=NC=C1C=CN(O)C=C1	1
CC(C)NC(=O)N(C)C[C@H]1Oc2c(NC(=O)Nc3cccc4ccccc34)cccc2C(=O)N([C@@H](C)CO)C[C@@H]1C	0
C[C@@H]1CN([C@@H](C)CO)C(=O)c2cccc(NC(=O)c3ccc(-c4nccs4)cc3)c2O[C@@H]1CN(C)Cc1ccc(C(F)(F)F)cc1	1
C[C@@H]1CCCCO[C@@H](CN(C)CC2CCCCC2)[C@H](C)CN([C@H](C)CO)C(=O)c2cc(NC(=O)Nc3ccc(C(F)(F)F)cc3)ccc2O1	8.3*
C[C@@H]1CN([C@@H](C)CO)C(=O)c2cc(NC(=O)C3CCCCC3)ccc2O[C@@H](C)CCCCO[C@H]1CN(C)Cc1ccc2c(c1)OCO2	0
C[C@@H]1CCCCO[C@H](CN(C)CC2CCCCC2)[C@H](C)CN([C@H](C)CO)C(=O)c2cc(NC(=O)Nc3ccc(C(F)(F)F)cc3)ccc2O1	2
C[C@@H]1CN([C@@H](C)CO)C(=O)c2cc(NC(=O)Nc3ccc(F)cc3)ccc2O[C@@H]1CN(C)Cc1ccccc1	1
C[C@@H]1CN([C@@H](C)CO)C(=O)c2cccc(NC(=O)C3CCOCC3)c2O[C@H]1CN(C)S(=O)(=O)c1cn(C)cn1	-1
C[C@@H]1CN([C@@H](C)CO)C(=O)c2cccc(NC(=O)Nc3ccc4c(c3)OCO4)c2O[C@H]1CN(C)Cc1ccc2c(c1)OCO2	-1
COc1ccc(S(=O)(=O)Nc2ccc3c(c2)C(=O)N([C@H](C)CO)C[C@@H](C)[C@@H](CN(C)S(=O)(=O)c2ccc(OC)cc2)O3)cc1	0
O=C(CCCCCC(=O)N/N=C/c1cccnc1)NO	0
COc1ccc(S(=O)(=O)Nc2cccc3c2O[C@H](CN(C)S(=O)(=O)c2cccs2)[C@H](C)CN([C@H](C)CO)C3=O)cc1	0
COc1ccc(CN(C)C[C@H]2Oc3ccc(NC(=O)CCCN(C)C)cc3C(=O)N([C@H](C)CO)C[C@H]2C)cc1	0
C[C@H](CO)N1C[C@H](C)[C@H](CN(C)S(C)(=O)=O)Oc2c(NC(=O)c3nc4ccccc4s3)cccc2C1=O	-2
C[C@H](CO)N1C[C@H](C)[C@H](CN(C)C(=O)NC2CCCCC2)Oc2ncc(-c3cccc(C(F)(F)F)c3)cc2C1=O	7.1*
CNC[C@H]1Oc2c(NC(=O)NC(C)C)cccc2C(=O)N([C@@H](C)CO)C[C@H]1C	0
C[C@H]1CN([C@@H](C)CO)C(=O)c2cccc(NC(=O)NC3CCCCC3)c2O[C@@H]1CN(C)Cc1ccc(Cl)c(Cl)c1	0
O=C(NCc1ccccc1)[C@@]1(CCS(=O)(=O)c2ccccc2)COC(c2ccc(OCCCO)cc2)=N1	0
C[C@@H]1CCCCO[C@H](CN(C)CC2CC2)[C@H](C)CN([C@@H](C)CO)C(=O)c2cc(NC(=O)NC3CCCCC3)ccc2O1	-2

Screening results: PubChem, Broad Institute
